High-throughput results (PubChem BioAssay)
Hck Nef HTS: inhibitors of human Hck kinase activated by Nef. P08631. Recombinant Hck-YEEI plus Nef, Z-Lyte FRET kinase assay. inhibition, % at 20 µM. hit rate 0.68% among 220,000;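 active means Hck-Nef kinase inhibition above about 50%, limit read from the data; inactive means inhibition below that limit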;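 further: 0% = DMSO with Hck plus Nef and 100% = Hck alone without Nef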
Target sequence (P08631 whole entry, looked up): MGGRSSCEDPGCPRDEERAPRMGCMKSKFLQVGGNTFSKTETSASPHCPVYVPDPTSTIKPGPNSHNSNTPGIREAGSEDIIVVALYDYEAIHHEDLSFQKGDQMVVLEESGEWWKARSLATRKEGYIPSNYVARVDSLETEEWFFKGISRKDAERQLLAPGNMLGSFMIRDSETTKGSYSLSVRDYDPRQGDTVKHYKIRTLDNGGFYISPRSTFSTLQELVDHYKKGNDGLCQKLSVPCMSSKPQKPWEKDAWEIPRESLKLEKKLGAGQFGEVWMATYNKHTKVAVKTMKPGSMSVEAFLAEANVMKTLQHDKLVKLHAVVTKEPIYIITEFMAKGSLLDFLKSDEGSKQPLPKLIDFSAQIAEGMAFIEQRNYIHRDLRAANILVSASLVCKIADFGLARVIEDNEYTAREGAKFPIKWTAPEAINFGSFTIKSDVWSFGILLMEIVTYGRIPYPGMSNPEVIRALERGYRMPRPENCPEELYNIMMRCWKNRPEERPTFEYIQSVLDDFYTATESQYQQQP
PERK inhibitor: inhibitors of human PERK kinase; CHO PERK-DD fusion, SEAP luminescence translation reporter; Q9NZJ5; inhibition, % at 5.6 µM; AID 1416; hit rate 0.17% among 220,000;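 active means inhibition above the mean inhibition of all tested compounds plus 3 SD, set separately per screening campaign, cut at about 2.9% in these data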;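 further: PERK kinase domain activated by AP20187 dimerizer at 100 nM; 0% = DMSO with dimerizer and 100% = rapamycin at 8.4 µM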
Runt-CBFb FRET: Runt domain-CBFb interaction inhibition | Cerulean-Runt/Venus-CBFb FRET ratio 530/480, 1 h | inhibition, % at 20 µM | hit rate 0.46% among 220,000 | AID 1496 | Q01196+Q13951;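 active means inhibition over about 50% at 20 µM in the single-dose screen, limit read from the data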;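 further: 0% = DMSO wells and 100% = excess unlabeled CBFb competitor control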
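test system = Cerulean-Runt domain fusion protein, energy donor | probe or stimulus = Venus-CBFb binding partner, 100 nM | incubation = two 1 h room-temperature incubations shielded from light | detection = fluorescence energy transfer, 422 nm excitation, 530/480 nm emission | measure = loss of energy transfer signal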
RanGTP-Imp inh: inhibitors of RanGTP-importin-beta interaction, primary screen, biochemical, FRET, CFP-Ran, YFP-importin-beta, homogeneous. hit rate 1.1% among 300,000. cell-free CFP-Ran/YFP-importin-beta FRET ratio. inhibition, % (concentration not given with the values);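 active means more than half of the replicate wells show a fall in the fluorescence ratio signal beyond about 16%, limit read from the data, passing the limit was not always enough; inconclusive means exactly half of the replicate wells pass the set limit; inactive means fewer than half of replicates pass the limit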;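 further: 0% = DMSO wells and 100% = Ran loaded with GDP instead of GTP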
Runt-SMMHC FRET: blocks binding of human RUNX1 Runt domain to CBFb-SMMHC. Q01196+Q13951. Cerulean-Runt/Venus-CBFb-SMMHC FRET ratio 530/480, 1 h. inhibition, % at 20 µM. hit rate 0.74% among 220,000. AID 1434;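 active means mean inhibition across duplicate retests at 20 µM reaching about 50%, limit read from the data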;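 further: 0% = DMSO wells and 100% = wells with excess untagged CBFb-SMMHC; inhibitors lower the FRET ratio by blocking Runt binding to CBFb-SMMHC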
eIF4E-4G inh: inhibitors of eIF4E and eIF4G interaction in translation initiation | TR-FRET eIF4E-eIF4GI(517-606) binding, 2 h | hit rate 0.37% among 220,000 | inhibition, % at 21.7 µM | P63073+Q04637;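 active means inhibition above about 30%, limit read from the data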;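 further: 0% = full FRET control wells and 100% = background wells lacking eIF4GI fragment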
* marks the source's active call; other numbers are inactive results; ? = inconclusive; · = no result shown. Compounds with a hit are over-represented: about 2.2% of the library has one in this group of screens.

SMILES | Hck Nef HTS | PERK inhibitor | Runt-CBFb FRET | RanGTP-Imp inh | Runt-SMMHC FRET | eIF4E-4G inh
N#Cc1c(-c2ccccc2)nc(SCC(=O)N(c2ccccc2)c2ccccc2)[nH]c1=O | 5.6 | 0.3 | -3.6 | 2.2 | -12.6 | 1.9
Fc1ccc(CSc2nc3ncccc3[nH]2)cc1 | -0.7 | -0.1 | 102.4* | ? | 109.9 | 14.5
CCCCCn1c(=N)c(S(=O)(=O)c2ccc(Cl)cc2)cc2c(=O)n3cccc(C)c3nc21 | · | · | · | 67.3* | · | ·
O=C(/C=C/c1cccs1)NC1CC1 | 14.5 | 0.3 | 0.1 | 21.1* | -3.6 | -1.0
CC(=O)Nc1ccnc(-c2cccnc2)n1 | 1.6 | 0.8 | -0.2 | -1.0 | 0.6 | 86.1*
CCCC[n+]1c2ccccc2cc2ccccc21 | · | · | · | 150.5* | · | ·
CCOc1ccc(NC(=O)CC2C(=O)N(c3ccccc3)C(=O)N2Cc2ccccn2)cc1 (stereo not drawn) | 1.0 | -0.7 | 2.5 | ? | 0.2 | -12.8
COc1ccc(-c2ccc([C@H]3[C@@H]4C=CCC[C@@]4(C)C(=O)N3Cc3ccccc3)c(F)c2)cc1 | 16.7 | · | 2.1 | -0.3 | 0.0 | -3.4
CCN(c1ccccc1)S(=O)(=O)c1nnc(NC(=O)c2ccccc2OC)s1 | · | · | · | 18.9* | · | ·
COc1ccc2nc(CNC(=O)C3CCC(=O)N(CCc4ccccc4)C3)[nH]c2c1 (stereo not drawn) | · | · | · | -0.2 | · | ·
Cc1ncc(CO)c(/C=N/NC(=O)c2ccc(O)cc2)c1O | -1.4 | 0.3 | 24.2 | 44.4* | 62.8* | 3.7
CC1(C)CC(=O)C=C(NNC(=O)c2ccccc2)C1 | 5.2 | 0.5 | -0.8 | ? | 2.7 | 9.1
O=c1[nH]c(N/N=C/c2ccc(O)cc2)nc2ccccc12 | 3.3 | -0.8 | 45.4 | -0.5 | 38.7 | 4.3
CCc1cc(=O)oc2c(C)c(OC(C)C(=O)N3CC[C@@]4(O)CCCC[C@H]4C3)ccc12 (stereo partly drawn) | · | · | · | 2.6 | · | ·
Cc1ccc(Cn2c(=N)c(C(=O)NCC3CCCO3)cc3c(=O)n4ccccc4nc32)cc1 (stereo not drawn) | · | · | · | 160.5* | · | ·
COc1ccccc1C(=O)NCCC(=O)Nc1cccnc1 | 4.2 | -0.1 | 0.7 | -3.4 | 0.8 | -5.2
CC(CCc1ccc(O)cc1)NCCc1ccc(O)c(O)c1 (stereo not drawn) | · | · | · | 40.3* | · | ·
Cc1c(C#N)c(=O)oc2ccc3ccccc3c12 | 7.8 | -1.4 | 70.6* | 0.5 | 97.3* | 5.1
O=Nc1ccc(NOC(=O)c2ccccc2)cc1 | 7.7 | 1.2 | 2.7 | -0.1 | 5.8 | 0.4
O=C(NC1CCCCC1)C(c1ccc(F)cc1)N(C(=O)c1csnn1)C1CCCC1 (stereo not drawn) | · | · | · | 0.1 | · | ·
CC1=NOC(=O)/C1=C\c1ccc(-c2ccc(Cl)c(C(=O)O)c2)o1 | 39.6 | -0.3 | 6.9 | 3.1 | -2.7 | -0.8
O=C(CSc1nc2c([nH]c3ccccc32)c(=O)n1-c1ccccc1F)NCC1CCCO1 (stereo not drawn) | · | · | · | -8.8 | · | ·
Cc1ccc(Nc2[nH]c(=O)c3ccccc3c2C(=O)c2ccccc2)cc1 | · | · | · | 27.4* | · | ·
CCN(CC)C(C(=O)Nc1ccc2c(c1)OCO2)c1ccccc1 (stereo not drawn) | -9.1 | -0.5 | -2.6 | -6.0 | -3.3 | -1.7
COC(=O)c1c(C)cc(OC(C)=O)c(C)c1OC(C)=O | 6.2 | 2.5 | 0.8 | -4.4 | 3.4 | 33.4*
SMILES | Hck Nef HTS | PERK inhibitor | Runt-CBFb FRET | RanGTP-Imp inh | Runt-SMMHC FRET | eIF4E-4G inh
O=c1c(C=Nc2cccc(C(F)(F)F)c2)c[nH]n1-c1cccc(Cl)n1 | 15.6 | 4.3* | -4.1 | -1.5 | -1.1 | -26.0
CCCCC1=CC2=CC(=O)C(C)(OC(=O)CC)C(=O)C2=CN1c1ccccc1 (stereo not drawn) | 10.9 | · | 8.6 | 0.7 | 11.7 | 70.9*
O=c1[nH]cccc1-c1nc2ccccc2n1Cc1ccccc1F | · | · | · | 3.9 | · | ·
COc1cccc2c(=O)cn[nH]c12 | 3.0 | 1.2 | -1.5 | 0.2 | 4.6 | 3.8
Cc1ccc(/C=C/C(O)=C2/C(=O)N(C)C3(C)CC2c2ccccc2O3)cc1 (stereo not drawn) | 5.0 | -0.4 | 4.2 | 1.1 | 1.4 | 96.7*
O=C(NCC1CCCO1)c1cnn2c(C(F)F)cc(C3CC3)nc12 (stereo not drawn) | · | · | · | 2.1 | · | ·
CN1CCN(Cc2nc3ccccc3n2C)CC1CCO (stereo not drawn) | · | · | · | -3.5 | · | ·
O=C(NCCc1c[nH]c2ccccc12)C1CCCN(S(=O)(=O)c2ccccc2)C1 (stereo not drawn) | · | · | · | -2.8 | · | ·
CCOC(=O)c1c(C)[nH]c(C(=O)CN2CC(C)OC(C)C2)c1C (stereo not drawn) | -0.7 | -0.1 | -3.9 | 29.1* | -1.4 | -3.9
CCCn1cc(C(=O)N(C)C2CCCN(Cc3ccccc3F)C2)c(C)n1 (stereo not drawn) | · | · | · | 0.4 | · | ·
COc1cc(OC)nc(Oc2ccccc2C(=O)Oc2ccc(F)cc2Cl)n1 | 1.2 | 1.6 | -2.1 | -0.8 | 0.2 | 0.9
